These results are taken from ChEMBL document CHEMBL1126160, “Synthesis and structure-activity relationships of 7-diazabicycloalkylquinolones, including danofloxacin, a new quinolone antibacterial agent for veterinary medicine” (J Med Chem, 1992).

Data set [1] has as its system Actinobacillus pleuropneumoniae. Briefly: In vitro antibacterial activity against anaerobically grown Actinobacillus pleuropneumoniae ([…]). The class given is functional. The procedure, abridged: (§1)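 Agar dilution MICs. Anaerobic strains were tested on tryptose agar with 5% bovine blood and incubated 48 h at 39 °C in an anaerobe chamber under N2/CO2/H2 (80:10:10).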

For data set [2], the system named is Trueperella pyogenes. Briefly: In vitro antibacterial activity against anaerobically grown Actinomyces pyogenes (14D002). The class given is functional. In short, it runs like this:
as §1

For data set [3], the system named is Phocaeicola vulgatus. Nature of the data set: In vitro antibacterial activity against anaerobically grown Bacteroides vulgatus (78D029). Type of data set: functional. The procedure, abridged:
as §1

For data set [4], the system named is Bordetella bronchiseptica. Nature of the data set: In vitro antibacterial activity against aerobically grown Bordetella bronchiseptica (73A009). Type of data set: functional. The procedure, abridged:
(§2)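 Agar dilution MICs. Aerobic strains were tested on brain heart infusion agar and incubated aerobically at 37 °C for 18–20 h.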

Data set [5] concerns Escherichia coli. Nature of the data set: In vivo protective dose was evaluated against Escherichia coli (51A266) in mouse(po). The class given is functional. The following applies: read-out: PD50. In short, it runs like this: (§3)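 Female CF-1 mice (15 g), groups of 10, challenged ip with 0.5 mL bacterial suspension (P. multocida 59A006 or E. coli 51A266 at 3.0 × 10^8 cfu/mL; S. choleraesuis 58B010 at 8.5 × 10^2 cfu/mL). Drug given sc or po at 30 min, 4 h and 24 h after challenge; survival recorded at 96 h; PD50 by probit analysis.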

The test system of data set [6] is Escherichia coli. Nature of the data set: In vivo protective dose was evaluated against Escherichia coli (51A266) in mouse(sc). The class given is functional. The following applies: read-out: PD50. In short, it runs like this:
as §3

For data set [7], the system named is Escherichia coli. Briefly: In vitro antibacterial activity against aerobically grown Escherichia coli (51A538). Type of data set: functional. In short, it runs like this: as §2
Data set [8] concerns Escherichia coli. Nature of the data set: Escherichia coli DNA cleavage endpoint value which is the minimum amount required (in micro g/mL) to induce detectable cleavage of supercoiled pBR322 substrate to linear form (gyrase). The class given is functional. The following applies: read-out: MIC. The procedure, abridged:
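DNA gyrase A and B subunits were purified from E. coli overproducers. About 2 units of holoenzyme were incubated with pBR322 in Tris-HCl pH 7.5 containing MgCl2, spermidine, DTT, 0.2 mM ATP, BSA and tRNA. Drug was added as 2-fold serial dilutions, and reactions ran for 60 min at 25 °C. Reactions were stopped with SDS and proteinase K, then run on agarose and stained with ethidium. The endpoint was the lowest concentration giving detectable linear DNA.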

For data set [9], the system named is Mannheimia haemolytica. Nature of the data set: Compound was evaluated for minimum effective dose against Pasteurella haemolytica, intramuscular dose administration. The class given is functional. The following applies: im, read-out: MED. The procedure, abridged: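 Calves acid-treated intratracheally with 0.6 mL 8% acetic acid at 24 h and 4 h before endotracheal challenge with 50 mL P. haemolytica B280PA (~5 × 10^8 cfu/mL). im dosing of 2.5% or 5% solution in sterile water, day 0 and day 1 (SID × 2). Clinical signs and temperature recorded days 0–5; lungs scored and cultured. MED = lowest dose giving significant (65%) reduction of lung pathology.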

The nature of data set [10]: In vitro antibacterial activity against Aerobically grown Pasteurella haemolytica (59B018). The class given is functional. The following applies: Mannheimia haemolytica. In short, it runs like this:
as §2

The test system of data set [11] is Pasteurella multocida. Nature of the data set: In vitro antibacterial activity against aerobically grown Pasteurella multocida (59A006). Type of data set: functional. The procedure, abridged: as §2
In data set [12] the test system is Pasteurella multocida. Briefly: In vivo protective dose was evaluated against Pasteurella multocida (59A006) in mouse(po). The class given is functional. The following applies: read-out: PD50. In short, it runs like this: as §3
Data set [13] relates to Pasteurella multocida. Briefly: In vivo protective dose was evaluated against Pasteurella multocida (59A006) in mouse(sc). The class given is functional. The following applies: read-out: PD50. In short, it runs like this:
as §3

Data set [14] has as its system Salmonella enterica. Briefly: In vitro antibacterial activity against aerobically grown Salmonella choleraesuis (58B015). Type of data set: functional.
The test system of data set [15] is Staphylococcus aureus. Nature of the data set: In vitro antibacterial activity against aerobically grown Staphylococcus aureus (54B004). Type of data set: functional. The procedure, abridged:
as §2

Data set [16] in a line: In vitro evaluation for antibacterial activity against anaerobically grown Treponema hyodysenteriae (94A007). Type of data set: functional. The following applies: Brachyspira hyodysenteriae.
Data set [17] relates to Clostridium perfringens. Briefly: microbe, parasite or virus in culture. The class given is functional.
The subject of data set [18] is Actinobacillus pleuropneumoniae. Nature of the data set: Compound was evaluated for minimum effective dose against Actinobacillus pleuropneumonia, intramuscular dose administration. The following applies: im, read-out: MED.
The subject of data set [19] is Pasteurella multocida. Nature of the data set: In vitro antibacterial activity against Aerobically grown Pasteurella multocida (59A006). The class given is functional. In short, it runs like this: as §2
Data set [20] deals with Salmonella enterica. Briefly: In vitro antibacterial activity against Aerobically grown Salmonella choleraesuis (58B015). The class given is functional.
Data set [21] can be described thus: Compound was evaluated for aqueous solubility at pH 7.2. The following applies: buffer.

For orientation: solubility means the dissolved amount per volume that the medium holds. The low end stands for a poorly soluble substance, the high end for a readily soluble substance.

Values after ≈ are worked out from the molar mass of the structure shown.

As for `CN1[C@@H]2CC[C@H]1CN(c1cc3c(cc1F)c(=O)c(C(=O)O)cn3C1CC1)C2`, the MIC is 0.39 µg/mL (≈ 1.05 µM) in data set [1]; 3.13 µg/mL (≈ 8.43 µM) in data set [2]; 1.56 µg/mL (≈ 4.2 µM) in [3]; 1.56 µg/mL (≈ 4.2 µM) in data set [4]; 0.1 µg/mL (≈ 0.269 µM) in data set [7]; 0.1 µg/mL (≈ 0.269 µM) in data set [10]. The MIC in [11] was 0.05 µg/mL (≈ 0.135 µM); in [14], 0.2 µg/mL (≈ 0.538 µM); in [15], 0.1 µg/mL (≈ 0.269 µM); in [16], 0.78 µg/mL (≈ 2.1 µM); in data set [17], 0.1 µg/mL (≈ 0.269 µM). For the same molecule, the ED50 came out at 3.8 mg/kg in data set [5], 0.15 mg/kg in data set [6], 0.98 mg/kg in [12] and 0.37 mg/kg in data set [13]. For the same molecule, the minimum concentration inducing gyrase-mediated DNA cleavage in data set [8] is 0.78 µg/mL. For the same molecule, the minimal effective dose in data set [9] and in data set [18] was 0.3 mg/kg each time.

With `O=C(O)c1cn(C2CC2)c2cc(N3CCN4CCCC3C4)c(F)cc2c1=O` (centres undefined), the MIC in [1] came out at 0.02 µg/mL (≈ 0.0538 µM); in data set [2], 3.13 µg/mL (≈ 8.43 µM); in data set [3], 0.78 µg/mL (≈ 2.1 µM); in [4], 0.78 µg/mL (≈ 2.1 µM); in data set [7], 0.05 µg/mL (≈ 0.135 µM); in data set [10], 0.02 µg/mL (≈ 0.0538 µM). Also, the MIC in data set [11] amounted to 0.002 µg/mL (≈ 0.00538 µM); in data set [14], 0.05 µg/mL (≈ 0.135 µM); in data set [15], 0.1 µg/mL (≈ 0.269 µM); in data set [16] it was 0.2 µg/mL (≈ 0.538 µM); in data set [17], 0.2 µg/mL (≈ 0.538 µM). Also, the results for the ED50 in [6] and in [13] were 0.31 mg/kg and 0.15 mg/kg, respectively. The minimum concentration inducing gyrase-mediated DNA cleavage in data set [8] is 0.78 µg/mL.

As for `CN1C[C@@H]2C[C@H]1CN2c1cc2c(cc1F)c(=O)c(C(=O)O)cn2-c1ccc(F)cc1`, the MIC in data set [1] turned out to be 0.1 µg/mL (≈ 0.243 µM); in [2], 3.13 µg/mL (≈ 7.61 µM); in data set [3], 1.56 µg/mL (≈ 3.79 µM); in data set [4] it was 1.56 µg/mL (≈ 3.79 µM); in data set [7], 0.2 µg/mL (≈ 0.486 µM); in data set [10], 0.1 µg/mL (≈ 0.243 µM). In addition, the MIC in data set [11] was found to be 0.02 µg/mL (≈ 0.0486 µM); in [14] it was 0.2 µg/mL (≈ 0.486 µM); in [15] it was 0.2 µg/mL (≈ 0.486 µM); in data set [16] it was 0.78 µg/mL (≈ 1.9 µM); in [17], 0.1 µg/mL (≈ 0.243 µM). For the same molecule, the ED50 in [6] stood at 0.94 mg/kg; in data set [13], 0.29 mg/kg. For the same molecule, the minimum concentration inducing gyrase-mediated DNA cleavage in [8] was determined as 1.56 µg/mL.

For `CCn1cc(C(=O)O)c(=O)c2cc(F)c(N3C[C@@H]4C[C@H]3CN4C)cc21`, the MIC was 0.78 µg/mL (≈ 2.26 µM) in data set [1]; above 3.13 µg/mL in data set [2]; above 3.13 µg/mL in [3]; 1.56 µg/mL (≈ 4.52 µM) in [4]; 0.2 µg/mL (≈ 0.579 µM) in data set [7]; 0.39 µg/mL (≈ 1.13 µM) in [10]. The MIC in data set [19] was determined as 0.1 µg/mL (≈ 0.29 µM); in [20], 0.39 µg/mL (≈ 1.13 µM); in data set [15] it was 0.39 µg/mL (≈ 1.13 µM); in [16], 1.56 µg/mL (≈ 4.52 µM); in data set [17], 0.2 µg/mL (≈ 0.579 µM). For the same molecule, the ED50 in data set [6] was 1.45 mg/kg; in data set [13], 1.35 mg/kg. The minimum concentration inducing gyrase-mediated DNA cleavage in [8] came to 3.12 µg/mL.

For the molecule `C=Cn1cc(C(=O)O)c(=O)c2cc(F)c(N3C[C@H]4CC[C@@H](C3)N4C)cc21`, the MIC is 0.2 µg/mL (≈ 0.56 µM) in data set [1]; 3.13 µg/mL (≈ 8.76 µM) in data set [2]; 6.25 µg/mL (≈ 17.5 µM) in [3]; 12.5 µg/mL (≈ 35 µM) in data set [4]; 0.78 µg/mL (≈ 2.18 µM) in [7]; 0.39 µg/mL (≈ 1.09 µM) in data set [10]. Besides, the MIC in data set [11] worked out at 0.1 µg/mL (≈ 0.28 µM); in data set [14], 0.78 µg/mL (≈ 2.18 µM); in data set [15] it was 0.2 µg/mL (≈ 0.56 µM); in data set [16], 1.56 µg/mL (≈ 4.37 µM); in data set [17], 0.78 µg/mL (≈ 2.18 µM). For the same molecule, in data set [8], the minimum concentration inducing gyrase-mediated DNA cleavage was 0.39 µg/mL.

The molecule `CCn1cc(C(=O)O)c(=O)c2cc(F)c(N3CCNCC3)cc21` [NORFLOXACIN] gave a solubility in data set [21] of 350 µg/mL (≈ 1100 µM). Also, the MIC is below 0.05 µg/mL in data set [1]; 12.5 µg/mL (≈ 39.1 µM) in data set [2]; 25 µg/mL (≈ 78.3 µM) in [3]; 6.25 µg/mL (≈ 19.6 µM) in data set [4]; 0.1 µg/mL (≈ 0.313 µM) in data set [7]; 0.05 µg/mL (≈ 0.157 µM) in data set [10]. Further, the MIC was 0.05 µg/mL (≈ 0.157 µM) in data set [11]; 0.1 µg/mL (≈ 0.313 µM) in [14]; 3.13 µg/mL (≈ 9.8 µM) in data set [15]; 6.25 µg/mL (≈ 19.6 µM) in data set [16]; 0.39 µg/mL (≈ 1.22 µM) in data set [17]. Moreover, the ED50 in data set [5] worked out at 8.84 mg/kg; in data set [6] it was 0.46 mg/kg; in data set [12] it was 0.63 mg/kg; in data set [13], 5.54 mg/kg. Moreover, in data set [8], the minimum concentration inducing gyrase-mediated DNA cleavage was found to be 0.78 µg/mL.
